Screening results from PubChem.
In the library only some 4.9% were active in any assay of this set; here they are far more common.
STAT1 act: STAT1 signaling activators, primary screen, cell-based, HTS, luciferase reporter. NIH 3T3 STAT1-luciferase reporter, IFN-gamma, luminescence; 100% = IFN-gamma alone, no compound. activation (% of control), % at 5.5 µM. 200,000 compounds, 2.6% hits. AID 932, 2007;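 active means activation above the screen-wide mean activation plus 3 SD, cut at about 130% in these data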;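 further: raw ratio to IFN-gamma control signal so 100% means no change and 0% no light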
STAT1 inh-1: STAT1 signaling inhibitors, primary screen, cell-based, HTS, luciferase reporter. NIH 3T3 STAT1-luciferase reporter, IFN-gamma, luminescence. AID 920, 2007. 200,000 compounds, 0.35% hits. inhibition, % at 5.5 µM;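 active means inhibition above a set limit, the mean inhibition across all tested compounds plus 3 SD, cut at about 34% in these data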;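 further: 0% = IFN-gamma with DMSO and 100% = IFN-gamma with 300 µM nifuroxazide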
NF-kB neuron act: activators of NF-kB expression in neurons, primary screen, cell-based, HTS; human neuronal cells, NF-kB reporter expression; stronger effect = higher value; fold change at 12.5 µM; 190,000 compounds, 1.6% hits; AID 1239, 2008; in the data active means fold change above about 3.3
STAT3 activator: IL-6 driven STAT3 reporter potentiators, primary screen, U3A cells, luciferase, luminescence, MLSCN library | IL-6 STAT3-luciferase reporter; 100% = signal with IL-6 EC80 alone | 190,000 compounds, 0.91% hits | AID 871, 2007 | activation (% of control), % at 5.6 µM;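 active means activation above the screen-wide mean of compound activation plus 3 SD, cut at about 130% in these data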;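 further: 0% = background luminescence of wells with medium and substrate only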
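Material: human U3A cells carrying STAT3-luciferase construct. Measured by: reporter luminescence signal. Timing: compound 1 h, then IL-6 6 h at 37 °C.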
APP 5'UTR act: activators of APP 5'UTR luciferase reporter, primary screen, SH-SY5Y cells; SH-SY5Y APP 5'UTR luciferase reporter, luminescence; zero percent = DMSO vehicle wells; activation, % at 2 µM; 190,000 compounds, 1% hits; AID 1276, 2008;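 active means activation above a set limit, based on mean plus 3 SD of controls, cut at about 140% in these data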
STAT3 blocker: IL-6 driven STAT3 reporter inhibitors, primary screen, U3A cells, luciferase, luminescence, MLSCN library | IL-6 STAT3-luciferase reporter; host cell line lacks STAT1 | inhibition, % at 5.5 µM | 190,000 compounds, 0.89% hits | AID 862, 2007;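 active means inhibition above the mean inhibition across all screened compounds plus 3 SD, cut at about 44% in these data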;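 further: 0% = DMSO only wells and 100% = 100 µM nifuroxazide control wells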
STAT1 inh-2: STAT1 signaling inhibitors, confirmation, cell-based, HTS, luciferase reporter | shares compounds with STAT1 inh-1 | NIH 3T3 STAT1-luciferase reporter, IFN-gamma, luminescence | inhibition, % at 5.5 µM | 200 compounds, 55% hits | AID 1263, 2008;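 active means triplicate mean inhibition exceeding the hit cutoff computed for the primary STAT1 screen, cut at about 35% in these data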;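 further: 0% = DMSO with IFN-gamma and 100% = 300 µM nifuroxazide with IFN-gamma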
NFkB inh: NF-kB reporter inhibitors, TNF-alpha stimulated, counter-screen for STAT1 inhibitor project, cell-based, HEK293T, luciferase luminescence | shares compounds with STAT1 inh-1 | TNF-alpha induced | inhibition, % at 5.7 µM | 200 compounds, 30% hits;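 active means inhibition above the mean of solvent-only control wells plus 3 SD of those wells, cut at about 15% in these data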;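 further: 0% = DMSO with TNF-alpha and 100% = MG-132 control with TNF-alpha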
STAT3 inh 2: STAT3 reporter inhibition by STAT1 hits, counter-screen for STAT1 inhibitor project, U3A cells, luciferase, luminescence, triplicate; inhibition, % at 5.7 µM; shares compounds with STAT1 inh-1; IL-6 STAT3 luciferase reporter; cells lacking STAT1; AID 1310, 2008; 200 compounds, 20% hits;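 active means inhibition above the mean of solvent-only control wells plus 3 SD, set per campaign, cut at about 25% in these data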;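 further: 0% = IL-6 plus DMSO and 100% = IL-6 plus nifuroxazide control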
STAT1 act conf: STAT1 signaling activators, confirmation, cell-based, HTS, luciferase reporter. shares compounds with STAT1 act. NIH 3T3 STAT1-luciferase reporter, IFN-gamma potentiation, luminescence; 100% = IFN-gamma EC80 alone, no compound. activation (% of control), % at 5.7 µM. 1,200 compounds, 97% hits;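 active means activation above a set limit carried over from the earlier primary STAT1 screen, cut at about 140% in these data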;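 further: simple ratio to median IFN-gamma plus DMSO wells so 0% means no light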
NFkB act: NF-kB reporter activators, TNF-alpha stimulated, counter-screen for STAT1 activator project, cell-based, HEK293T, luciferase luminescence | shares compounds with STAT1 act | 100% = TNF-alpha with vehicle only | activation (% of control), % at 5.7 µM | 1,200 compounds, 43% hits | AID 1306, 2008;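 active means activation above the mean of solvent-only control wells plus 3 SD, set per campaign, cut at about 130% in these data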;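 further: TNF-alpha given at a submaximal dose yielding about 80% of full reporter signal; values are well signal over median control so 100% means no change and 0% no light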
STAT3 act STAT1c: STAT3 reporter activation by STAT1 hits, confirmation, counter-screen for STAT1 activator project, U3A cells, luciferase, luminescence | shares compounds with STAT1 act | IL-6; cells lack STAT1; 100 = IL-6 alone, no compound effect | activation (% of control), % at 5.7 µM | 1,200 compounds, 46% hits | AID 1316, 2008;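 active means activation above the solvent-only control well mean plus 3 SD, set per plate batch, cut at about 110% in these data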;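 further: 0% = no luminescence and 100% = median IL-6 plus DMSO wells; higher means more STAT3 reporter activation so hits are non-selective activators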
* marks the source's active call; other numbers are inactive results; nt = no result shown.

SMILES | STAT1 act | STAT1 inh-1 | NF-kB neuron act | STAT3 activator | APP 5'UTR act | STAT3 blocker | STAT1 act conf | NFkB act | STAT3 act STAT1c | others
CN(c1ccc(C(=O)NCCSC(C)(C)C)cc1)S(=O)(=O)c1ccccc1 | 99 | 0 | 1.1 | 103 | 19 | 2 | nt | nt | nt
c1ccc(SCc2cc(-c3ccccc3)no2)cc1 | 162* | -70 | 2.1 | 97 | 116 | 14 | 175* | 127 | 102
CN1CCN(Cc2nc3ccccc3c(=O)n2Cc2nc(-c3ccccc3F)cs2)CC1 | 55 | 50* | 0.7 | 98 | -7 | -2 | nt | nt | nt | STAT1 inh-2=51*;NFkB inh=6;STAT3 inh 2=-9
CC(=O)c1cccc(NC(=O)CN2C(=S)NC(C)(C)CC2C)c1 (configuration not stated) | 94 | 4 | 1.3 | 96 | 1 | 6 | nt | nt | nt
COc1cnc(-c2ccccc2)nc1Oc1ccc(Cl)cc1C | 100 | 0 | 1.1 | 105 | -19 | -2 | nt | nt | nt
O/N=C/c1ccc(OCc2ccccc2)c(Br)c1 | 162* | -70 | 6.7* | 108 | 131 | -7 | 188* | 132 | 123*
CCOC(=O)c1sc(NC(=O)c2ccc(CC)s2)nc1C | 126 | -29 | 2.3 | 99 | 29 | 5 | nt | nt | nt
CC1CCCN(c2ccc(C(=O)NCc3cccs3)cn2)C1 (configuration not stated) | 112 | -13 | 2.3 | 96 | 60 | 6 | nt | nt | nt
O=C1NC(=O)c2cc(NC(=O)C3COc4ccccc4O3)ccc21 (configuration not stated) | 97 | 3 | 1.1 | 75 | -7 | 35 | nt | nt | nt
O=C(CCc1nnc(CCCc2ccccc2)o1)NC(C1CC1)C1CC1 | 154* | -60 | 5.8* | 119 | 90 | -20 | 206* | 145* | 129*
Nc1nonc1C(=O)NCCNS(=O)(=O)c1ccc(F)cc1 | 99 | 1 | 0.91 | 113 | -4 | -19 | nt | nt | nt
CCCCNC(=O)CSc1nc2ccc(N3CCOCC3)cc2c(=O)n1Cc1ccc(OC)cc1 | 158* | -64 | 1.7 | 109 | 16 | 2 | 148* | 119 | 117*
CNC(=S)NCCc1cc2c(OC)ccc(OC)c2[nH]c1=O | 102 | -2 | 1.1 | 89 | 5 | 17 | nt | nt | nt
CSc1cccc(NC(=O)c2cnccn2)c1 | 106 | -7 | 1.5 | 91 | 3 | 16 | nt | nt | nt
Cc1cccc(Cc2nnc(CCC(=O)N(C)C3CCOC3)o2)c1 (configuration not stated) | 112 | -12 | 1.5 | 101 | 8 | -1 | nt | nt | nt
N/C(=N\OC(=O)c1ccccc1Cl)c1ccc(Cl)cc1 | 155* | -57 | 3.7* | 126 | 58 | -18 | 193* | 123 | 159*
O=C(c1ccc2c(c1)N(Cc1ccccc1)C(=O)c1ccccc1S2)N1CCCC1 | 53 | 52* | 0.72 | 96 | 13 | 15 | nt | nt | nt | STAT1 inh-2=45*;NFkB inh=10;STAT3 inh 2=-52
COc1ccccc1C(=O)NNC(=O)c1ccc(Cl)cc1 | 114 | -18 | 1.7 | 102 | 2 | 1 | nt | nt | nt
Cc1cc(C(=O)CN2C(=O)c3ccccc3C2=O)c(C)n1Cc1cccs1 | 161* | -66 | 0.94 | 86 | 94 | 19 | 193* | 107 | 110
COc1ccc(-c2cc(C(F)(F)F)nc(S(=O)(=O)CCCC(=O)Nc3cc(C)on3)n2)cc1OC | 52 | 51* | 0.97 | 100 | -1 | 8 | nt | nt | nt | STAT1 inh-2=46*;NFkB inh=5;STAT3 inh 2=-63
O=C(Nc1nc(-c2ccc3c(c2)OCCO3)cs1)C1CCCC1 | 156* | -61 | 6.6* | 109 | 173* | -9 | 188* | 134* | 121*
CCNC(=O)c1ccc(C2SCC(=O)N2CCc2ccccc2)cc1 (configuration not stated) | 98 | 2 | 1.3 | 81 | 0 | 26 | nt | nt | nt
CC(C)(C)C(=O)Nc1ccc(-c2nc3ccccc3c(=O)o2)cc1 | 61 | 41* | 0.27 | 81 | 12 | 26 | nt | nt | nt | STAT1 inh-2=-13;NFkB inh=11;STAT3 inh 2=2
O=C(Nc1nc2ccccc2s1)c1ccc(N2CCCCC2)c([N+](=O)[O-])c1 | 166* | -72 | 2.5 | 74 | 116 | 30 | 197* | 118 | 100
O=c1nc(Nc2ccc(OCc3ccccc3)cc2)sc2ncccc12 | 124 | -28 | 1.7 | 82 | -14 | 27 | nt | nt | nt
O=C1c2ccccc2S(=O)(=O)N1CC1CC(c2ccccc2Cl)=NO1 (configuration not stated) | 161* | -67 | 4.9* | 107 | 47 | -4 | 198* | 129 | 126*
COc1ccc(NC(=O)C2CCN(c3cc(-c4ccccc4)nc4ncnn34)CC2)cc1OC | 61 | 42* | 0.86 | 76 | 12 | 30 | nt | nt | nt | STAT1 inh-2=53*;NFkB inh=19*;STAT3 inh 2=36*
CCn1cc(C(=O)N2CCc3ccccc32)c(=O)c2cc(S(=O)(=O)N(C)C3CCCCC3)ccc21 | 98 | 2 | 0.36 | 107 | 17 | -4 | nt | nt | nt
O=C(NC1=NCCS1)c1csc2ccccc12 | 152* | -55 | 6.8* | 103 | 105 | 3 | 199* | 126 | 118*
Cn1nnnc1Sc1ncnc2scc(-c3ccccc3)c12 | 60 | 44* | 2.9 | 113 | -8 | -8 | nt | nt | nt | STAT1 inh-2=49*;NFkB inh=-7;STAT3 inh 2=-12
